Screens (PubChem BioAssay)
Most compounds without a hit are left out; they make up all but 2.9% or so of the library.
mABHD4 FP: inhibitors of mouse ABHD4 | Q8VD66 | purified mABHD4, FP-Rh probe fluorescence polarization | inhibition, % at 8.92 µM | 0.54% of 370,000 active | AID 720543;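 active = inhibition exceeding the mean over every tested compound plus 3 SD, cut at about 30% in these data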
Target sequence (Q8VD66 whole entry, looked up): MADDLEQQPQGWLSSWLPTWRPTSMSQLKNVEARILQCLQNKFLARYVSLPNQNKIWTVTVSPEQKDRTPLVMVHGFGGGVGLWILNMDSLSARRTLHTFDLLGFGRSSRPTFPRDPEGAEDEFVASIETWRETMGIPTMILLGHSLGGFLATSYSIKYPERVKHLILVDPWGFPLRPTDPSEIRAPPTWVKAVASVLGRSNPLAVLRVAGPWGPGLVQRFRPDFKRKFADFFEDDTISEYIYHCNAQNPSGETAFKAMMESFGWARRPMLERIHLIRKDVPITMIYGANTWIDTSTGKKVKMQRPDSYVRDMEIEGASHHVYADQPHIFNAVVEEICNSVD
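Assay system: mABHD4 protein; medium: HEPES pH 7.0, NaCl, Pluronic buffer; dosing: 8.92 µM, single dose; schedule: 45 min + 60 min at 25 °C; signal: FP readout, ex 525 nm / em 598 nm; read-out: normalized percent inhibition of probe labeling; repeats: single replicate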
HTRA1 inhibitor: inhibitors of human serine peptidase HTRA1; 0.5% of 340,000 active; recombinant HTRA1, FP-rhodamine activity-based probe, fluorescence polarization; AID 504803; inhibition, % at 5.96 µM; in the data active = inhibition above about 36%
PRMT1 inh: inhibitors of human PRMT1; 1.3% of 370,000 active; recombinant PRMT1, activity-based probe fluorescence polarization; inhibition, % at 2.79 µM; AID 652257;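 active = inhibition above about 21% made by adding two undisclosed values, limit read from the data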
Target sequence (Q99873 whole entry, looked up): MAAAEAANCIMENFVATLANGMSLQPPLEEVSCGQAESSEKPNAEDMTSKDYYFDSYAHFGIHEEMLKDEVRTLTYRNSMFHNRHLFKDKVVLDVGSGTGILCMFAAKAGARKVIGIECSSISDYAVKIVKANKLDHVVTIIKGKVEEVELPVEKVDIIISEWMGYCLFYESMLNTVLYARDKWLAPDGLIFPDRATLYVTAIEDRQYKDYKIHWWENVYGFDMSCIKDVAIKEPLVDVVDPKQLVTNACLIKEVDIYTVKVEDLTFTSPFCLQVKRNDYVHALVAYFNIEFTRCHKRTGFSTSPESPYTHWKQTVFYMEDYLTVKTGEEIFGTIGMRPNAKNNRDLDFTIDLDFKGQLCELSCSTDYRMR
PAD4 FP inh: blocks human protein arginine deiminase 4; inhibition, % at 6.36 µM; 0.41% of 330,000 active; recombinant PAD4, RCA probe fluorescence polarization; Q9UM07;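 active = percent inhibition above a cutoff equal to the mean of all tested compounds plus 3 SD, cut at about 15% in these data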
TCR CD3 inh: inhibitors of human TCR-CD3 interaction | 0.37% of 360,000 active | TAMRA-labeled TCR probe fluorescence, biochemical | AID 651800 | inhibition, % at 9.4 µM; in the data active = inhibition above about 19%;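 note: recombinant mutant TCR 2C K166C tagged with TAMRA read by polarization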
SIAE primary: blocks human sialic acid acetylesterase. 0.69% of 370,000 active. SIAE FP-Rh probe binding, fluorescence polarization. Q9HAT2. AID 1053197. inhibition, % at 9.66 µM;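 active = inhibition above a cutoff: mean of compounds within the control limits plus 3 SD of those, cut at about 17% in these data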
HTRA1 inh conf: HTRA1 (human) inhibition, confirmation; shares compounds with HTRA1 inhibitor; recombinant HTRA1, FP-rhodamine activity-based probe, fluorescence polarization; inhibition, % at 5.96 µM; 66% of 1,600 active; AID 540248;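 active = mean inhibition over three repeats above a set limit taken from the earlier primary screen, cut at about 37% in these data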;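 note: inhibitors block probe binding so polarization drops and inhibition rises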
Of the large screens only hits and unclear results are named; the others gave an inactive call (follow-up assays come after a bar, where shown).

COC(=O)[C@@]12CCCCC3=C1N(CCC3)C(=O)[C@H]2CC(=O)NCc1ccc(C)o1	none (no result: HTRA1 inhibitor, PAD4 FP inh, TCR CD3 inh)
N#CCc1c(C#N)c(N)nc(N2CCN(Cc3ccc4c(c3)OCO4)CC2)c1C#N	none
O=C(NCCc1c[nH]c2ccccc12)OCc1cn(-c2ccc(F)cc2F)nn1	none (no result: HTRA1 inhibitor, PAD4 FP inh, TCR CD3 inh)
COc1cccc(N=Cc2c(O)n(-c3cccc(C)n3)c(=O)c3ccccc23)c1	none
COc1ccc(N2CCN(C(c3cccs3)C(C)NC(=O)C(=O)N3CCCCC3)CC2)cc1 (stereo not given)	none
COc1cc2c(cc1OC)C(=O)C(c1ccc3c(c1)OCO3)CC2 (stereo not given)	none (no result: PAD4 FP inh)
CCC(C)(C)C(=O)N1CCC(C(=O)NC2CCCc3ccccc32)CC1 (stereo not given)	none (no result: HTRA1 inhibitor, PAD4 FP inh, TCR CD3 inh)
CCC(=O)NC(c1cccs1)c1ccc2cccnc2c1O (stereo not given)	HTRA1 inhibitor 41 | HTRA1 inh conf 46
NC(=O)c1cc2c3ccccc3ccn2c1-c1ccccc1	HTRA1 inhibitor 42 | HTRA1 inh conf inactive
CNc1c(NS(=O)(=O)c2ccc(Cl)s2)c(=O)oc2ccccc12	HTRA1 inhibitor 129 | HTRA1 inh conf inactive
Oc1ccc(-c2nc3ccc4ccccc4c3c3c2CCC3)cc1O	HTRA1 inhibitor 41 | HTRA1 inh conf 56
O=S1(=O)N[C@H](Cc2ccccc2)COc2cc(N3CCCC3)ccc21	none (no result: HTRA1 inhibitor, PAD4 FP inh, TCR CD3 inh)
CCOc1ccc(N2C(=O)CS/C2=C(\C(Cl)=C(Cl)Cl)[N+](=O)[O-])cc1	HTRA1 inhibitor 42 (no result: mABHD4 FP, PRMT1 inh, TCR CD3 inh, SIAE primary) | HTRA1 inh conf active
Cc1ccc(C(NC(=O)C(C)C)c2cc([N+](=O)[O-])c3cccnc3c2O)cc1 (stereo not given)	HTRA1 inhibitor 37 | HTRA1 inh conf 65
COc1cc2c(cc1OC)C(=O)C(Br)CC2 (stereo not given)	HTRA1 inhibitor 42 (no result: mABHD4 FP, PRMT1 inh, PAD4 FP inh, TCR CD3 inh, SIAE primary) | HTRA1 inh conf inactive
CC(C)C(=O)NC(c1cccs1)c1cc([N+](=O)[O-])c2cccnc2c1O (stereo not given)	HTRA1 inhibitor 38 (no result: mABHD4 FP, PRMT1 inh, TCR CD3 inh, SIAE primary) | HTRA1 inh conf 37
CCOc1ccc(/C=C/C(=O)c2cc(Br)ccc(=O)c2O)cc1	HTRA1 inhibitor 51 | HTRA1 inh conf 44
Cc1ccc(O)c(CNCCNCc2cc(C)ccc2O)c1	HTRA1 inhibitor 38 | HTRA1 inh conf 53
CCCCC(=O)NC(c1ccc(Cl)cc1)c1ccc2cccnc2c1O (stereo not given)	HTRA1 inhibitor 40 | HTRA1 inh conf 44
COc1ccc(CN[C@@H]2CC[C@@]34CCCN3C(=O)CCC[C@H]4C2)cc1OC	none (no result: HTRA1 inhibitor, PAD4 FP inh, TCR CD3 inh)
O=C(O)/C=C\C(=O)Nc1cc(O)ccc1[N+](=O)[O-]	none
Nc1c(C(=O)Nc2nc3ccccc3s2)sc2nc(-c3cccs3)ccc12	none (no result: mABHD4 FP, PRMT1 inh, TCR CD3 inh, SIAE primary)
COC(=O)c1cc(-c2cccc(OC(F)(F)F)c2)c(=O)n2c1CCC2	none (no result: HTRA1 inhibitor, PAD4 FP inh, TCR CD3 inh)
CCCCC(=O)NC(c1ccccc1OC)c1ccc2cccnc2c1O (stereo not given)	HTRA1 inhibitor 60 | HTRA1 inh conf 52
COc1c(Br)cc(Br)cc1/C=N/NC(=O)c1ccncc1	none
CCCC(=O)NC(c1ccc(Cl)cc1)c1ccc2cccnc2c1O (stereo not given)	HTRA1 inhibitor 46 | HTRA1 inh conf 48
CCCCCCCCN1C(=O)[C@@H](CC(=O)NCCC(C)C)C[C@@]2(C(=O)OC)C1=C[C@H](COCc1ccccc1)O[C@@H]2C	none (no result: HTRA1 inhibitor, PAD4 FP inh, TCR CD3 inh)
CCn1c2ccccc2c2cc(NC(=O)COC(=O)c3cccc(F)c3)ccc21	none (no result: HTRA1 inhibitor, PAD4 FP inh, TCR CD3 inh)
C/C(=N\NC(=O)CSc1nc2ccccc2o1)c1cccc(O)c1	HTRA1 inhibitor 51 | HTRA1 inh conf inactive
Cc1cc(N=Nc2ccc(C)c(N=Nc3cc(C)c(N)cc3N)c2)c(N)cc1N	HTRA1 inhibitor 77 | HTRA1 inh conf 74
Oc1c(C(Nc2nc3ccccc3s2)c2ccco2)ccc2cccnc12 (stereo not given)	HTRA1 inhibitor 36 | HTRA1 inh conf 40
CCCCC(=O)NC(c1ccc(N(C)C)cc1)c1ccc2cccnc2c1O (stereo not given)	HTRA1 inhibitor 46 | HTRA1 inh conf 61
COCC(=O)Nc1c(C(=O)Nc2ccc3c(c2)OCO3)oc2ccccc12	none
COc1cccc(/C=N/Nc2ncnc(Cl)c2N)c1O	none
O=C(N[C@@H](Cc1cccnc1)C(=O)N1CCC[C@H]1C(=O)NCCc1ccccc1Cl)c1ccccc1	none (no result: HTRA1 inhibitor, PAD4 FP inh)
CC(C)c1[nH]nc2c1C1(CCN(Cc3ccccc3)CC1)C(C#N)=C(N)O2	none
Brc1ccc2nc(-c3ccccc3)c(Cc3ccsc3)n2c1	none (no result: HTRA1 inhibitor, PAD4 FP inh)
CCN1CCCCC(NC(C)=O)C1=O (stereo not given)	none (no result: HTRA1 inhibitor, PAD4 FP inh, TCR CD3 inh)
CC[C@@H](CCC(=O)N(c1ccccc1)c1ccccc1)c1ccc(C)cc1	none (no result: HTRA1 inhibitor, PAD4 FP inh, TCR CD3 inh)
COc1ccc(-c2nn(-c3ccccc3)cc2/C=N/N2C(=O)CSC2=S)cc1	HTRA1 inhibitor 68 | HTRA1 inh conf 53
CCN(CC)C(=O)CC[C@H]1CC[C@]2(CCCN(C(=O)c3cccnc3)C2)O1	none (no result: HTRA1 inhibitor, PAD4 FP inh, TCR CD3 inh)
CC(C)CC(=O)NC(c1cccs1)c1ccc2cccnc2c1O (stereo not given)	HTRA1 inhibitor 43 (no result: mABHD4 FP, PRMT1 inh, TCR CD3 inh, SIAE primary) | HTRA1 inh conf 38
CCCC(=O)NC(c1ccc(C)cc1)c1ccc2cccnc2c1O (stereo not given)	HTRA1 inhibitor 45 (no result: mABHD4 FP, PRMT1 inh, TCR CD3 inh, SIAE primary) | HTRA1 inh conf 58
CCOC(=O)C1Nc2ccc(OC(F)(F)F)cc2C2C=CCC12 (stereo not given)	HTRA1 inhibitor 58 | HTRA1 inh conf 55
O=C(NC1CC1)C1Nc2ccc(OC(F)(F)F)cc2C2C=CCC12 (stereo not given)	HTRA1 inhibitor 48, PRMT1 inh 22 | HTRA1 inh conf inactive
COc1ccccc1CNc1nc(NC(C)C)nc2ccsc12	none (no result: HTRA1 inhibitor, PAD4 FP inh)
CCN(CC)c1ccc(C(NC(=O)C(C)C)c2ccc3cccnc3c2O)cc1 (stereo not given)	HTRA1 inhibitor 56 (no result: PAD4 FP inh) | HTRA1 inh conf 61
Cc1ccc(N2C(=O)c3cccc4c(C(=O)O)ccc(c34)C2=O)cc1	none (no result: HTRA1 inhibitor)
CCCC(=O)NC(c1ccc(Cl)cc1Cl)c1ccc2cccnc2c1O (stereo not given)	HTRA1 inhibitor 53 | HTRA1 inh conf 56
Oc1ccc(/C=N/N2CCN(C3c4ccccc4-c4ccccc43)CC2)cc1O	HTRA1 inhibitor 38 | HTRA1 inh conf active
COC(=O)[C@H](CC(C)C)N(CCc1cn(Cc2ccccc2)nn1)S(=O)(=O)c1ccccc1Br	none (no result: HTRA1 inhibitor, PAD4 FP inh, TCR CD3 inh)
Oc1c(C(Nc2nccs2)c2ccc(C(F)(F)F)cc2)ccc2cccnc12 (stereo not given)	HTRA1 inhibitor 43 (no result: PAD4 FP inh) | HTRA1 inh conf 54
CCCCCCCCN1CCS(=O)(=O)N(Cc2ccccc2)C(C(=O)OC)C1 (stereo not given)	none (no result: HTRA1 inhibitor, PAD4 FP inh, TCR CD3 inh)
